Assay results published in ChEMBL document CHEMBL1773039, “Structure-Activity Study of Dihydrocinnamic Acids and Discovery of the Potent FFA1 (GPR40) Agonist TUG-469” (ACS Med Chem Lett, 2010).
Activity calls are given as the source filed them. No cut-off for these calls is given here.

How the values were obtained:
[1] = target: T1, Free fatty acid receptor 1 (Homo sapiens, UniProt O14842); test: Agonist activity at human FFA1 transfected in 1321N1 cells assessed as calcium mobilization by microplate assay; assay type: functional, cell-based
T1 sequence (O14842 whole entry): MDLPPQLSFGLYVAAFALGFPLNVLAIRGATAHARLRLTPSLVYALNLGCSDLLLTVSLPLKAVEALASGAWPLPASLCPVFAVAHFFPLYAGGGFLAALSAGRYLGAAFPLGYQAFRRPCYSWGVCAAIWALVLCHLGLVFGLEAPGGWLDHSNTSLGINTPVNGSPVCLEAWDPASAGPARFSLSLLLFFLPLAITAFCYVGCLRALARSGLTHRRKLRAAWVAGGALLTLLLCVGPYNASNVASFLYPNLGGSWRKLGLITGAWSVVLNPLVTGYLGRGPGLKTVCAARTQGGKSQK
How it was run: (§1)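 Calcium mobilization in hFFA1-expressing cells was measured as full concentration-response curves and reported as pEC50. Efficacy is % of the response to 10 μM of the reference agonist.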

[2] = target: Free fatty acid receptor 3 (Homo sapiens) (UniProt O14843); test: Agonist activity at human GPR41 in HEK293 cells
Chain of Free fatty acid receptor 3 (Homo sapiens) (O14843 whole entry, looked up): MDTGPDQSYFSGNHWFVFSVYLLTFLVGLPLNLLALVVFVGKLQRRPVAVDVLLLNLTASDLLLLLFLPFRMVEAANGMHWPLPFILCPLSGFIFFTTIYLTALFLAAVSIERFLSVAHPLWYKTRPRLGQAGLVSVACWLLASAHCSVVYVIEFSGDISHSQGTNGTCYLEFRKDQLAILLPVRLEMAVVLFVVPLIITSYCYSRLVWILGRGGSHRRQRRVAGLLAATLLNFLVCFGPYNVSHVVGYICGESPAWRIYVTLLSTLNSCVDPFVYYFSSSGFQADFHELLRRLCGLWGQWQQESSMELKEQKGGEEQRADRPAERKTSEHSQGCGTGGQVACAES

[3] = target: T1, Free fatty acid receptor 1; test: Agonist activity at human FFA1 transfected in 1321N1 cells assessed as calcium mobilization by microplate assay relative to 10 uM TUG-20; assay type: functional, cell-based; how it was run: as §1
[4] = target: T2, Peroxisome proliferator-activated receptor gamma (Homo sapiens) (UniProt P37231); test: Transactivation of human PPARgamma ligand binding domain transfected in mouse embryo fibroblasts assessed as renilla luciferase activity at 1 uM after 18 hrs by luminometry relative to 1 uM rosiglitazone
T2 sequence (whole entry): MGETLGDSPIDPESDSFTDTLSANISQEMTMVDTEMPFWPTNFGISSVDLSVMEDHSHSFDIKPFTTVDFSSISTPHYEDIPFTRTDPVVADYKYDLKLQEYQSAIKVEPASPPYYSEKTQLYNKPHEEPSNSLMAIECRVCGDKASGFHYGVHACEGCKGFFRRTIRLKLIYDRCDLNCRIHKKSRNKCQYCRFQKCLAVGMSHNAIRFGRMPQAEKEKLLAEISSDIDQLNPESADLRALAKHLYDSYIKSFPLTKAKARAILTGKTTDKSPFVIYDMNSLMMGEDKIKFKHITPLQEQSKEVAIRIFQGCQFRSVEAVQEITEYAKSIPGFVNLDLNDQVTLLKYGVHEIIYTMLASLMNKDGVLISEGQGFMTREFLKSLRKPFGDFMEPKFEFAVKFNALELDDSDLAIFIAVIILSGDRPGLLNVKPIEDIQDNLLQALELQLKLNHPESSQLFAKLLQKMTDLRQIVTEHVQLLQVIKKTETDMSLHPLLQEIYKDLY

Homo sapiens = species: Homo sapiens; test: Selectivity for human FFA1 over human PPARgamma
[5] = target: Free fatty acid receptor 2 (Homo sapiens) (UniProt O15552); test: Agonist activity at human GPR43 in HEK293 cells
Chain of Free fatty acid receptor 2 (Homo sapiens) (O15552 whole entry, looked up, the tested form may be a part): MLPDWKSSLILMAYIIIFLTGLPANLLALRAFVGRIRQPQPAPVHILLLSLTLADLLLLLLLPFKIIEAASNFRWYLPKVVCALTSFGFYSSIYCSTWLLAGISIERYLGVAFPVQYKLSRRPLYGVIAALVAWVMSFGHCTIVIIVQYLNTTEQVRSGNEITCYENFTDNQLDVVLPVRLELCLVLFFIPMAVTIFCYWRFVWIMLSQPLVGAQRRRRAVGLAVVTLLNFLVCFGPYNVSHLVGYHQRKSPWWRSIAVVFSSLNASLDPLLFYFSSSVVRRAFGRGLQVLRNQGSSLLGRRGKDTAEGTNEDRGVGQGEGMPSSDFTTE

[6] = target: T2, Peroxisome proliferator-activated receptor gamma (Homo sapiens); test: Transactivation of human PPARgamma ligand binding domain transfected in mouse embryo fibroblasts at 100 uM after 18 hrs analyzed by photinus and renilla luciferase activity by luminometry relative to 1 uM rosiglitazone
[7] = target: T1, Free fatty acid receptor 1; test: Agonist activity at human FFA1 transfected in 1321N1 cells under serum-free condition after 1 hr by dose response curve/dynamic mass redistribution optical biosensor assay; assay type: functional, cell-based
How it was run: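 hFFA1-transfected 1321N1 cells were exposed to a range of agonist concentrations. Label-free dynamic mass redistribution was tracked over time as the resonant wavelength shift (pm), a read-out of receptor activation. pEC50 was taken from concentration-response curves of this signal.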

[8] = target: T1, Free fatty acid receptor 1; test: Agonist activity at human FFA1 transfected in 1321N1 cells assessed as calcium mobilization by microplate assay relative to linoleic acid; assay type: functional, cell-based
[9] = target: T1, Free fatty acid receptor 1; test: Agonist activity at human FFA1 transfected in 1321N1 cells assessed as calcium mobilization by microplate assay in presence of 0.05 % bovine serum albumin; assay type: functional, cell-based
How it was run: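 Calcium-response assay at hFFA1, with 0.05% BSA added to the assay because the compound dissolves poorly.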

[10] = target: T1, Free fatty acid receptor 1; test: Agonist activity at human FFA1 transfected in 1321N1 cells assessed as calcium mobilization by microplate assay in presence of 0.5 % bovine serum albumin; assay type: functional, cell-based

Row | SMILES | EC50 [1] [nM] | Activity [2] | Efficacy [3] [%] | Activity [4] | fold change (FC) (Homo sapiens) | Activity [5] | Activity [6] | EC50 [7] [nM] | Activity [8] [%] | EC50 [9] [nM] | EC50 [10] [nM]
1 | CC(Oc1ccc(CCC(=O)O)cc1)c1ccccc1 (stereo unspecified) | 3310 | inactive | 106 | inactive | > 100 | inactive |  |  |  |  | 
2 | Cc1ccc(-c2cccc(COc3ccc(CCC(=O)O)cc3)c2)cc1 | 490 | inactive | 86 | inactive | > 100 | inactive | 15% |  |  |  | 
3 | O=C(O)CCc1ccc(OCc2ccccc2)c(I)c1 | 12600 | inactive | 81 | inactive | > 100 | inactive | 42% |  |  |  | 
4 | O=C(O)CCc1ccc(NCc2ccccc2)cc1 | 759 | inactive | 89 | inactive | > 100 | inactive | 7% |  |  |  | 
5 | O=C(O)CCc1ccc(OCc2ccc(-c3ccccc3)cc2)cc1 | 912 | inactive | 97 | inactive | > 100 | inactive | inactive |  |  |  | 
6 | O=C(O)CCc1ccc(NCc2cccc(C(F)(F)F)c2)cc1 | 186 | inactive | 102 | inactive | > 100 | inactive |  |  |  |  | 
7 | O=C(O)CCc1ccc(OCc2ccccc2)cc1 [BENZYLOXYPHENYLPROPANOIC ACID] | 457 | inactive |  | inactive |  | inactive | 7% | 832 | 123 |  | 
8 | O=C(O)CCc1ccc(OCc2ccc(Br)cc2)cc1 | 550 | inactive | 98 | inactive | > 100 | inactive |  |  |  |  | 
9 | Cc1cc(Oc2ncc(C(F)(F)F)cc2Cl)ccc1CC1SC(=O)NC1=O (stereo unspecified) | 178 |  | 103 |  |  |  |  |  |  |  | 
10 | O=C(O)CCc1ccc(OCc2cccc(C(F)(F)F)c2)cc1 | 83.2 | inactive | 103 | inactive | > 100 | inactive |  |  |  |  | 
11 | O=C(O)CCc1ccc(NCc2cccc(Oc3ccccc3)c2)cc1 [GW9508] | 28.8 |  | 103 |  |  |  | 54% | 87.1 |  |  | 
12 | Cc1ccc(-c2cccc(CNc3ccc(CCC(=O)O)cc3)c2)cc1 | 126 | inactive | 92 | inactive | > 100 | inactive | 31% |  |  |  | 
13 | O=C(O)CCc1ccc(CNc2ccccc2)cc1 | 21400 | inactive | 101 | inactive | > 100 | inactive | inactive |  |  |  | 
14 | O=C(O)CCc1ccc(NCc2ccc(-c3ccccc3)cc2)cc1 | 417 | inactive | 92 | inactive | > 100 | inactive | 23% |  |  |  | 
15 | O=C(O)CCc1ccc(OCc2ccccc2Br)cc1 | 447 | inactive | 99 | inactive | > 100 | inactive |  |  |  |  | 
16 | COc1ccccc1-c1cccc(CNc2ccc(CCC(=O)O)cc2)c1 | 69.2 | inactive | 109 | inactive | > 100 | inactive | 51% |  |  |  | 
17 | O=C(O)CCc1ccc(COc2ccccc2)cc1 | 6310 | inactive | 88 | inactive | > 100 | inactive | inactive |  |  |  | 
18 | O=C(O)CCc1ccc(NCc2cccc(-c3ccccc3)c2)cc1 | 53.7 | inactive | 101 | inactive | > 100 | inactive | 33% |  |  |  | 
19 | O=C(O)CCc1ccc(NCc2ccc(Oc3ccccc3)cc2)cc1 | 182 | inactive | 100 | inactive | > 100 | inactive | 34% |  |  |  | 
20 | COc1ccccc1-c1cccc(COc2ccc(CCC(=O)O)cc2)c1 | 120 | inactive | 105 | inactive | > 100 | inactive | 37% |  |  |  | 
21 | O=C(O)CCc1ccc(OCc2cccc(-c3ccccc3)c2)cc1 | 135 | inactive | 105 | inactive | > 100 | inactive | 25% |  |  |  | 

Other lines, results leading:

Row | EC50 [1] [nM] | Activity [2] | Efficacy [3] [%] | Activity [4] | fold change (FC) (Homo sapiens) | Activity [5] | Activity [6] | EC50 [7] [nM] | Activity [8] [%] | EC50 [9] [nM] | EC50 [10] [nM] | SMILES
22 | 174 | inactive | 110 | inactive | > 100 | inactive | 27% |  |  |  |  | O=C(O)CCc1ccc(NCc2cccc(Br)c2)cc1
23 | 2450 | inactive | 92 | inactive | > 100 | inactive | inactive |  |  |  |  | O=C(O)CCc1ccc2oc(-c3ccccc3)cc2c1
24 | 525 | inactive | 102 | inactive | > 100 | inactive |  |  |  |  |  | N#Cc1cccc(COc2ccc(CCC(=O)O)cc2)c1
25 | 204 | inactive | 98 | inactive | > 100 | inactive | 23% |  |  |  |  | O=C(O)CCc1ccc(OCc2ccc(Oc3ccccc3)cc2)cc1
26 | 200 | inactive | 108 | inactive | > 100 | inactive |  |  |  |  |  | O=C(O)CCc1ccc(C#Cc2ccccc2)cc1
27 |  | inactive |  | inactive | > 100 | inactive |  |  |  |  |  | O=C(O)CCc1ccc(OCc2ccccc2-c2ccccc2)cc1
28 | 57.5 | inactive | 98 | inactive | > 100 | inactive | 51% |  |  |  |  | O=C(O)CCc1ccc(OCc2cccc(Oc3ccccc3)c2)cc1
29 | 50.1 | inactive | 112 | inactive | > 100 | inactive | 37% | 263 |  | 81.3 | 562 | Cc1ccccc1-c1cccc(COc2ccc(CCC(=O)O)cc2)c1
30 | 3630 | inactive | 116 | inactive | > 100 | inactive |  |  |  |  |  | O=C(O)CCc1ccc(CCc2ccccc2)cc1
31 | 89.1 | inactive | 99 | inactive | > 100 | inactive | 19% |  |  |  |  | O=C(O)CCc1ccc(OCc2cccc(Br)c2)cc1
